In the library only some 4.9% were active in any assay of this set; here they are far more common.
HSF1 inh: HSF1 inhibition; hit rate 0.77% among 300,000; activity change, negative = inhibition, % at 7.5 µM (by protocol); NIH3T3-HGL HSE-luciferase, MG132-induced, luminescence 8 h; active compounds read low;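 active means more than half of replicate wells show activity change below -50%, luminescence cut by over half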;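 further: luciferase reports HSF-1 transcriptional activity via heat shock element; 0% = median of DMSO wells and -100% = zero luminescence signal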
PHOSPHO1 inh: blocks human PHOSPHO1 phosphatase activity. Q8TCT1. recombinant PHOSPHO1, absorbance phosphatase assay. inhibition, % at 13.3 µM. hit rate 1.1% among 290,000. AID 1565; in the data active means inhibition above about 60%
Target sequence (Q8TCT1 whole entry, looked up): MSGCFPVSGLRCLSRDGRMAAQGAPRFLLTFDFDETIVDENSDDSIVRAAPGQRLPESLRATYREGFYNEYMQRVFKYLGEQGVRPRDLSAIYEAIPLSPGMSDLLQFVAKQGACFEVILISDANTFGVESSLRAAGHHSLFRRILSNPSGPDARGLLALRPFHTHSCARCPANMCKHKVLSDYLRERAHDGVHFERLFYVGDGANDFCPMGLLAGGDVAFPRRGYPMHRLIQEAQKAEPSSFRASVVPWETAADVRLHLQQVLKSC
Lipid droplet: hepatic lipid droplet formation modulation. inhibition, % at 6.5 µM. AID 1656. hit rate 0.4% among 240,000. AML12 mouse hepatocytes, oleate lipid droplets, BODIPY imaging;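 active means lipid droplet intensity inhibited by at least 50%, with more than 500 cells counted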
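Test system: AML12 hepatocytes (mouse); reagent: oleate loading, 100 µM; dosing: one dose, 6.5 µM compound; incubation: overnight exposure; signal: fluorescence imaging, 20x objective, two fields per well; read-out basis: % inhibition of corrected integrated BODIPY droplet signal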
HSF-1 act: increases HSF-1 driven luciferase reporter signal. NIH3T3-HGL HSF-1 luciferase reporter, MG132, 8 h; 100% = twice DMSO control signal. activation, % at 9 µM. hit rate 1.7% among 300,000. AID 504408;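 active means mean replicate activation of at least 50% with a set share of replicates each reaching 50%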;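 further: 0% = median of the neutral control wells and 100% = twice that signal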
CHT PAM: human CHT allosteric activation; Q9GZV3; CHT-expressing cells, membrane potential dye, choline EC20; active compounds read high; LV-AA mutant CHT in HEK293 cells; B-score at 10 µM; hit rate 0.49% among 310,000; AID 488977;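 active means initial fluorescence not abnormally high and integrated response B-score, plate-corrected, over 3 SD above library mean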
CHT inh: inhibitors of human choline transporter CHT. CHT-expressing cells, membrane potential dye, choline response; active compounds read low. B-score at 10 µM. hit rate 0.86% among 310,000;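 active means B-score over 3 SD under the library average, and starting fluorescence ratio not unusually high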;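 further: choline stimulus applied at its EC90 after an EC20 pre-addition; B-score computed on integrated fluorescence ratio after choline addition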
Numbers without * were called inactive; i = inactive; · = not tested or not shown.

SMILES	HSF1 inh	PHOSPHO1 inh	Lipid droplet	HSF-1 act	CHT PAM	CHT inh
COC(=O)c1cc(S(=O)(=O)NCc2ccccc2OC)cn1C	-1	45	-63	7	i	i
COc1ccc2c(C(=O)CN(C)C3CCCCC3)c[nH]c2c1	3	-1	-1	11	i	i
CCCC(=O)N(c1ccc2oc(=O)sc2c1)S(=O)(=O)c1cccs1	·	95*	·	·	i	i
Cc1nn(CCN)c(C)c1Cl	-3	28	9	2	i	i
C=CCNC(=O)CSc1nc2cc(C(=O)OCC)ccc2n1CC	-3	5	·	24	i	i
Cc1ccc(S(=O)(=O)C(C#N)c2nc3ccccc3nc2N2CCCCC2)cc1 (configuration not stated)	·	93*	·	·	·	·
CCOc1ccc(NC(=O)COc2nsnc2N2CCOCC2)cc1	0	2	5	-9	i	i
CN(C)CCNc1nc2sc3c(c2c(=O)n1-c1ccccc1)CCCCC3	14	37	31	50*	i	i
Nc1cccc2c1C(=O)N(C(=O)/C=C/c1ccc(F)cc1)C2=O	44	-20	7	61*	i	i
Nc1nc(-c2cccnc2)nc2sc3c(c12)CCCC3	28	15	3	80*	i	i
N#CCCn1c(=S)[nH]c2ccccc21	-6	88*	-2	0	i	i
CC(C)[N+](C)(C)CC(O)CN(c1ccccc1)c1ccccc1 (configuration not stated)	0	85*	29	11	i	i
CC(O)CNc1nc2c(c(=O)n(C)c(=O)n2C)n1CCc1ccccc1 (configuration not stated)	-5	10	20	6	i	i
Cc1ccc(S(=O)(=O)N2CCCC(C(=O)NCCc3ccc4c(c3)OCO4)C2)cc1 (configuration not stated)	-68*	-3	·	-76	i	i
Cc1ccc(NC(=O)CN(C)C(=O)/C=C/c2cccc(F)c2)cc1	-6	4	-6	8	i	i
CCOc1ccc2nc(NC(=O)Nc3cccs3)sc2c1	50	-11	·	80*	i	i
Cc1ccc(N/C=C(/C#N)c2ccsc2)cc1C	58	-65	5	101*	i	i
O=C(NCC(=O)N(c1cccc(F)c1)C(C(=O)NC1CCCC1)c1ccncc1)c1ccco1 (configuration not stated)	40	0	-34	54*	i	i
C=CCNC(=S)NN=C1CCC(c2ccccc2)CC1 (configuration not stated)	-10	10	0	-28	i	i
CCOC(=O)c1ccc(N2C(=O)CC(N3CCN(Cc4ccccc4)CC3)C2=O)cc1 (configuration not stated)	-4	5	·	3	i	i
COc1ccc(-c2csc3nc(-c4ccccc4F)oc(=O)c23)cc1	63	27	6	78*	i	i
Cc1sc2ncn(CCn3cnc4sc(C)c(C)c4c3=O)c(=O)c2c1C	1	25	-1	24	i	i
O=C(NCc1ccccc1)C1CCC(=O)N(CC2CCCCC2)C1 (configuration not stated)	4	13	23	9	i	i
CC(C)n1c(-c2ccc(C(C)(C)C)cc2)n[nH]c1=S	-3	99*	·	-7	i	i
Cc1ccn(C(=O)c2cc3cc(Cl)ccc3oc2=O)n1	-1	-3	30	-8	i	i
CCOc1ncccc1C(=O)N(C)CC1COc2ccccc2O1 (configuration not stated)	97	8	-5	175*	i	i
O=C(N/N=C/c1ccc(OCC(=O)N2CCCC2)cc1)C(=O)NC1CC1	-1	-28	-6	0	i	i
Cc1ccc2c(c1)c(C)c(C)n2CC(O)Cn1nc(C)c(Br)c1C (configuration not stated)	30	-2	-13	57*	i	i
CCOC(=S)SCC(=O)Nc1nc(-c2ccccc2)cs1	35	3	-25	67*	i	i
